Data published in ChEMBL document CHEMBL1926552, “Design and synthesis of simplified taxol analogs based on the T-Taxol bioactive conformation” (Bioorg Med Chem, 2011).
Converted amounts (≈) assume the structure as drawn. The source made the active and inactive calls. No cut-off for these calls is given here.

Key:
A2780 = assay: Antiproliferative activity against human A2780 cells after 2 days by alamar blue assay; type: functional, cell-based; settings: A2780, 48 h
[1] = Solubility of the compound in buffer containing 10% DMSO; type: physicochemical
Bos taurus [2] = species on record: Bos taurus; assay: Induction of bovine brain beta-tubulin polymerization at 60 uM using DAPI staining-based by fluorescence assay relative to control
How it was run: (§1)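 Bovine brain tubulin was loaded with 5 mM GDP in PME buffer (100 mM Pipes, 1 mM MgSO4, 2 mM EGTA, pH 6.9), then gel-filtered into PMED (PME plus 0.1 mM GDP). Tubulin (8 µM, just below critical concentration) with 10 µM DAPI was equilibrated at 37 °C. Ligand (8 or 60 µM) in DMSO (10% v/v final) was added to start the reaction. Fluorescence (ex 360, em 450 nm) was read to steady state against a DMSO-only control.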

Bos taurus [3] = species on record: Bos taurus; assay: Induction of bovine brain beta-tubulin assembly assessed as prevention of temperature-induced microtubule disassembly at 60 uM at 4 degC by absorption spectrophotometric analysis relative to control
How it was run: (§2)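 Bovine brain tubulin, 15 µM final, in PMEG buffer (100 mM Pipes, 1 mM MgSO4, 2 mM EGTA, 1 mM GTP, pH 6.9), equilibrated to 37 °C and baseline recorded. Ligand (15 or 60 µM) added, and assembly followed as light scattering at OD 350 nm. The sample was then cooled to 4 °C to follow disassembly. DMSO was 10% v/v final; the control had tubulin plus DMSO only.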

Bos taurus [4] = species on record: Bos taurus; assay: Induction of bovine brain alpha-tubulin assembly assessed as increase in formed microtubule concentration at 60 uM at 37 degC by absorption spectrophotometric analysis relative to control; how it was run: as §2
Bos taurus [5] = species on record: Bos taurus; assay: Induction of bovine brain alpha-tubulin polymerization at 60 uM using DAPI staining-based by fluorescence assay relative to control; how it was run: as §1
Bos taurus [6] = species on record: Bos taurus; assay: Induction of bovine brain alpha-tubulin assembly assessed as prevention of temperature-induced microtubule disassembly at 60 uM at 4 degC by absorption spectrophotometric analysis relative to control; how it was run: as §2
Bos taurus [7] = species on record: Bos taurus; assay: Induction of bovine brain beta-tubulin assembly assessed as increase in formed microtubule concentration at 60 uM at 37 degC by absorption spectrophotometric analysis relative to control; how it was run: as §2
Bos taurus [8] = species on record: Bos taurus; assay: Induction of bovine brain beta-tubulin assembly assessed as increase in formed microtubule concentration at 15 uM at 37 degC by absorption spectrophotometric analysis relative to control; how it was run: as §2
Bos taurus [9] = species on record: Bos taurus; assay: Induction of bovine brain beta-tubulin polymerization at 8 uM using DAPI staining-based by fluorescence assay relative to control; how it was run: as §1
Bos taurus [10] = species on record: Bos taurus; assay: Induction of bovine brain beta-tubulin assembly assessed as prevention of temperature-induced microtubule disassembly at 15 uM at 4 degC by absorption spectrophotometric analysis relative to control; how it was run: as §2
Bos taurus [11] = species on record: Bos taurus; assay: Induction of bovine brain alpha-tubulin assembly assessed as prevention of temperature-induced microtubule disassembly at 15 uM at 4 degC by absorption spectrophotometric analysis relative to control; how it was run: as §2
Bos taurus [12] = species on record: Bos taurus; assay: Induction of bovine brain alpha-tubulin polymerization at 8 uM using DAPI staining-based by fluorescence assay relative to control; how it was run: as §1
Bos taurus [13] = species on record: Bos taurus; assay: Induction of bovine brain alpha-tubulin assembly assessed as increase in formed microtubule concentration at 15 uM at 37 degC by absorption spectrophotometric analysis relative to control; how it was run: as §2

Compound	IC50 (A2780) [µM]	solubility [1] [µM]	Activity (Bos taurus [2])	Activity (Bos taurus [3])	Activity (Bos taurus [4])	Activity (Bos taurus [5])	Activity (Bos taurus [6])	Activity (Bos taurus [7])	Activity (Bos taurus [8])	Activity (Bos taurus [9])	Activity (Bos taurus [10])	Activity (Bos taurus [11])	Activity (Bos taurus [12])	Activity (Bos taurus [13])
C=CCOc1cccc2c1[C@@H](OC(=O)c1ccccc1)[C@@H]1C[C@H](OC(=O)[C@H](O)[C@@H](NC(=O)c3ccccc3)c3ccccc3CC=C)CN1C2	23.8	60 (≈ 40.4 µg/mL)	inactive	Active	Active	inactive	Active	Active						
O=C(N[C@H]1c2ccccc2C/C=C/COc2cccc3c2[C@H](OC(=O)c2ccccc2)[C@@H]2C[C@@H](CN2C3)OC(=O)[C@@H]1O)c1ccccc1	4	60 (≈ 38.7 µg/mL)	inactive	Active	Active	inactive	Active	Active						
O=C(N[C@H]1c2ccccc2OCC/C=C/COc2cccc3c2[C@H](OC(=O)c2ccccc2)[C@@H]2C[C@@H](CN2C3)OC(=O)[C@@H]1O)c1ccccc1	4.5	60 (≈ 40.5 µg/mL)	inactive	Active	Active	inactive	Active	Active						
C=CCOc1cccc2c1[C@H](OC(=O)c1ccccc1)[C@@H]1C[C@H](OC(=O)[C@H](O)[C@@H](NC(=O)c3ccccc3)c3ccccc3CC=C)CN1C2	4.7	60 (≈ 40.4 µg/mL)	inactive	Active	Active	inactive	Active	Active						
O=C(N[C@H]1c2ccccc2OC/C=C/COc2cccc3c2[C@H](OC(=O)c2ccccc2)[C@@H]2C[C@@H](CN2C3)OC(=O)[C@@H]1O)c1ccccc1	4.1	60 (≈ 39.6 µg/mL)	inactive	Active	Active	inactive	Active	Active						
O=C(N[C@H]1c2ccccc2C/C=C/COc2cccc3c2[C@@H](OC(=O)c2ccccc2)[C@@H]2C[C@@H](CN2C3)OC(=O)[C@@H]1O)c1ccccc1	5.1	60 (≈ 38.7 µg/mL)	inactive	Active	Active	inactive	Active	Active						
C=CCCOc1ccccc1[C@H](NC(=O)c1ccccc1)[C@@H](O)C(=O)O[C@H]1C[C@H]2[C@@H](OC(=O)c3ccccc3)c3c(cccc3OCC=C)CN2C1	5.8	60 (≈ 42.2 µg/mL)	inactive	Active	Active	inactive	Active	Active						
C=CCOc1ccccc1[C@H](NC(=O)c1ccccc1)[C@@H](O)C(=O)O[C@H]1C[C@H]2[C@@H](OC(=O)c3ccccc3)c3c(cccc3OCC=C)CN2C1	8.3	60 (≈ 41.3 µg/mL)	inactive	Active	Active	inactive	Active	Active						
CC(=O)O[C@H]1C(=O)[C@@]2(C)[C@H]([C@H](OC(=O)c3ccccc3)[C@]3(O)C[C@H](OC(=O)[C@H](O)[C@@H](NC(=O)c4ccccc4)c4ccccc4)C(C)=C1C3(C)C)[C@]1(OC(C)=O)CO[C@@H]1C[C@@H]2O									Active	inactive	Active	Active	inactive	Active
